Experimental data reported in ChEMBL document CHEMBL1154083, “Synthesis and structure-activity relationship of 3beta-(4-alkylthio, -methylsulfinyl, and -methylsulfonylphenyl)tropane and 3beta-(4-alkylthiophenyl)nortropane derivatives for monoamine transporters” (Bioorg Med Chem, 2009).

Assays:
[1] = target: Sodium-dependent serotonin transporter (Homo sapiens, UniProt P31645); assay: Displacement of [3H]paroxetine from 5-HTT
Procedure, shortened: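 Inhibition of [3H]paroxetine binding at 5-HTT, a single-site transporter, with Ki calculated from it. Compounds tested as HCl or tartrate salts. Mean ± standard error of three or four experiments, each run in triplicate.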

[2] = Selectivity ratio of Ki for NET to Ki for 5-HTT
Procedure, shortened: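 NET/5-HTT selectivity: NET Ki (from [3H]nisoxetine binding) divided by 5-HTT Ki (from [3H]paroxetine binding). Both values are means of three or four triplicate experiments.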

[3] = target: Sodium-dependent noradrenaline transporter (Homo sapiens, UniProt P23975); assay: Displacement of [3H]nisoxetine from NET
[4] = target: Sodium-dependent dopamine transporter (Homo sapiens, UniProt Q01959); assay: Displacement of [3H]WIN-35428 from DAT
Procedure, shortened: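 [3H]WIN35,428 displacement at DAT; IC50 reported because DAT has two binding sites. Compounds tested as HCl or tartrate salts. Mean ± standard error of three or four experiments, each run in triplicate.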

[5] = Selectivity ratio of Ki for NET to IC50 for DAT
Procedure, shortened: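 NET/DAT selectivity: NET Ki (from [3H]nisoxetine binding) divided by DAT IC50 (from [3H]WIN35,428 binding). Both values are means of three or four triplicate experiments.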

Sodium-dependent dopamine transporter, sequence (Q01959 whole entry): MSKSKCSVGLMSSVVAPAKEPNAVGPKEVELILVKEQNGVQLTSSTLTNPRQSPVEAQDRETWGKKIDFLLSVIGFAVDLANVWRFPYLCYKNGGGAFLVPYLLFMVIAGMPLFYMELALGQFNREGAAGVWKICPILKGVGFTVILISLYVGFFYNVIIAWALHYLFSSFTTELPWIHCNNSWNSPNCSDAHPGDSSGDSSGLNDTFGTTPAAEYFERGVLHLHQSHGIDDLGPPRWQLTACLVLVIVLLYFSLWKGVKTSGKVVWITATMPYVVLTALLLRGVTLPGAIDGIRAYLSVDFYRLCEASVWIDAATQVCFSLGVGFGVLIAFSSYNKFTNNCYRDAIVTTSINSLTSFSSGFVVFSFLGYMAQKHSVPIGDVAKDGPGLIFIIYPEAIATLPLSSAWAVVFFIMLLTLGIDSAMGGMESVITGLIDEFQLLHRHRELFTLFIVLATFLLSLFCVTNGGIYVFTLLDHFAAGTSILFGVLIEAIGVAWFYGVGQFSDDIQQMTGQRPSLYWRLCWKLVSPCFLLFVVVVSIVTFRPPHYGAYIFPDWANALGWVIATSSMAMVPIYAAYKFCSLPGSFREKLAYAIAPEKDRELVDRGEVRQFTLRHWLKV
Sodium-dependent serotonin transporter, sequence (P31645 whole entry): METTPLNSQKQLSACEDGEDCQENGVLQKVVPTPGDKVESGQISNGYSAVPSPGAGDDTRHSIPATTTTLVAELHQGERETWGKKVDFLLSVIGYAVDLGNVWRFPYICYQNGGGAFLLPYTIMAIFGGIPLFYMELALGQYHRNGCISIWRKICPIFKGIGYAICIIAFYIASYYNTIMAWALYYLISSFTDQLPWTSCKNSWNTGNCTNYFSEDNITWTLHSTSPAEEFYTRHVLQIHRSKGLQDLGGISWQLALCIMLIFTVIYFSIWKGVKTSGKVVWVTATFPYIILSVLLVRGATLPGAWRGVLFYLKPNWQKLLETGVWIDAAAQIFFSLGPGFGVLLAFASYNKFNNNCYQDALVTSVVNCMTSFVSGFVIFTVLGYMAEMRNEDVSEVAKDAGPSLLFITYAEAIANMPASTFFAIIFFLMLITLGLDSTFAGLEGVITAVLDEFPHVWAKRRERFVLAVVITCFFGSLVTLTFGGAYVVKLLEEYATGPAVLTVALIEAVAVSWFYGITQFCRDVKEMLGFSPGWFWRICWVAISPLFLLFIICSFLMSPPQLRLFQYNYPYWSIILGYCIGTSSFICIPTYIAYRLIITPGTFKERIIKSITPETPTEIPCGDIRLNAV
Sodium-dependent noradrenaline transporter, sequence (P23975 whole entry): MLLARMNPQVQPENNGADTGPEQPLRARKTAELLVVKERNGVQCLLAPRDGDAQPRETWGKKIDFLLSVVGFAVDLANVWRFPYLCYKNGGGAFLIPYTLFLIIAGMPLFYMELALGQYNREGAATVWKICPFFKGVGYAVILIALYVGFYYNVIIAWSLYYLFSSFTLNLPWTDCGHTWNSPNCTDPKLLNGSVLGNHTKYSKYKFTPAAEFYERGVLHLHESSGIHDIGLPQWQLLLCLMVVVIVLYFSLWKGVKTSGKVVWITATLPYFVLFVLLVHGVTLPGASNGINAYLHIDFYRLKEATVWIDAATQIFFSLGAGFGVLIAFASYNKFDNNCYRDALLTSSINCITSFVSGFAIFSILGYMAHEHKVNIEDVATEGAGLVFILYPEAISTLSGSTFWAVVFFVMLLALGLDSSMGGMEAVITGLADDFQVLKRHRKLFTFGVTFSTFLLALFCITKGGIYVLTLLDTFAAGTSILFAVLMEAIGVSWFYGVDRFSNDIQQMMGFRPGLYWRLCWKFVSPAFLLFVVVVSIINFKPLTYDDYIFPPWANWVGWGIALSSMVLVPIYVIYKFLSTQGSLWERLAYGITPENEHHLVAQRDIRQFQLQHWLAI

Compound | Ki [1] | Ratio Ki [2] | Ki [3] | IC50 [4] | Ratio [5]
C=CCN1C2CCC1[C@@H](C(=O)OC)[C@@H](c1ccc(SC)cc1)C2 (stereo partly specified) | 5.5 nM | 364 | 2000 nM | 71 nM | 28
COC(=O)[C@H]1[C@@H](c2ccc([S+](C)[O-])c(Br)c2)C[C@@H]2CC[C@H]1N2C (stereo partly specified) | 3.2 nM | 216 | 690 nM | 76 nM | 9
COC(=O)[C@H]1[C@@H](c2ccc([S+](C)[O-])cc2)C[C@@H]2CC[C@H]1N2C (stereo partly specified) | 4.3 nM | 120 | 515 nM | 91 nM | 6
COC(=O)[C@H]1[C@@H](c2ccc(S(C)(=O)=O)cc2)C[C@@H]2CC[C@H]1N2C | 208 nM | > 48 | > 10000 nM | > 10000 nM | –
CCCN1C2CCC1[C@@H](C(=O)OC)[C@@H](c1ccc(SCC)cc1)C2 (stereo partly specified) | 49 nM | > 41 | > 2000 nM | 900 nM | > 2
COC(=O)[C@@H]1C2CCC(C[C@@H]1c1ccc(SC)cc1)N2 (stereo partly specified) | 0.19 nM | 110 | 21 nM | 28 nM | 0.8
CCCN1C2CCC1[C@@H](C(=O)OC)[C@@H](c1ccc(SC)cc1)C2 (stereo partly specified) | 5.7 nM | 211 | 1200 nM | 74 nM | 16
COC(=O)[C@H]1[C@@H](c2ccc(OC)cc2)C[C@@H]2CC[C@H]1N2C | 4.3 nM | – | 1110 nM | – | –
C=CCN1C2CCC1[C@@H](C(=O)OC)[C@@H](c1ccc(SCC)cc1)C2 (stereo partly specified) | 47 nM | > 43 | > 2000 nM | 1100 nM | > 2
CCSc1ccc([C@H]2C[C@@H]3CC[C@H]([C@H]2C(=O)OC)N3C)cc1 | 4.5 nM | 260 | 1170 nM | 232 nM | 5
COC(=O)[C@@H]1C2CCC(C[C@@H]1c1ccc(SC)cc1)N2CCCF (stereo partly specified) | 3 nM | 320 | 960 nM | 112 nM | 9
COC(=O)[C@H]1[C@@H](c2ccc(SC)c(Br)c2)C[C@@H]2CC[C@H]1N2C | 0.6 nM | 202 | 121 nM | 10.1 nM | 12
COC(=O)[C@H]1[C@@H](c2ccc(SC(F)(F)F)cc2)C[C@@H]2CC[C@H]1N2C | 8 nM | 238 | 1900 nM | 200 nM | 10
COC(=O)[C@H]1[C@@H](c2ccc(SC(C)C)cc2)C[C@@H]2CC[C@H]1N2C | 23 nM | 7 | 129 nM | 16 nM | 8
CCSc1ccc([C@H]2CC3CCC([C@H]2C(=O)OC)N3CCCF)cc1 (stereo partly specified) | 27 nM | > 74 | > 2000 nM | 1200 nM | 2
CCSc1ccc([C@H]2CC3CCC(N3)[C@H]2C(=O)OC)cc1 (stereo partly specified) | 1.26 nM | 94 | 118 nM | 177 nM | 0.7
COC(=O)[C@H]1[C@@H](c2ccc(SC)cc2)C[C@@H]2CC[C@H]1N2C | 0.7 nM | 314 | 220 nM | 9 nM | 24
